This is an account of results in paper PMC5062748 (Drug development research, 2016).

SMILES strings stand for the structures.

In one experiment the target is T1, HNE (Homo sapiens, UniProt P08246).
T1 sequence (P08246 30-247 limits assumed): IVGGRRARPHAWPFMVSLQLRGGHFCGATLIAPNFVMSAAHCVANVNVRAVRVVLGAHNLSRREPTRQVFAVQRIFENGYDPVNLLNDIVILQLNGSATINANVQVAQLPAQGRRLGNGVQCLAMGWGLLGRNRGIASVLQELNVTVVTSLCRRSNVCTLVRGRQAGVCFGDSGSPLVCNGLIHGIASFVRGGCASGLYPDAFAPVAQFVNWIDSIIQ
Nature of the experiment: HNE inhibition assay. It counts as biochemical.
Settings: not given
The method, boiled down: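 Human neutrophil elastase (20 mU/mL) in 200 mM Tris–HCl pH 7.5, 0.01% BSA, 0.05% Tween-20, with test compound at varied concentrations (DMSO final 1%, top 50 µM). Reaction started with 25 µM substrate. Fluorescence (ex 355/em 460 nm) read every 30 s for 10 min at 25 °C. IC50 from % inhibition vs log concentration (≥6 points). Mean ± SD of three independent experiments.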
One may read the IC50 as the midpoint of a concentration-inhibition curve. The low end stands for greater potency, the high end for weaker potency. `CCOC(=O)c1cn(C(=O)c2ccc(Cl)cc2)c2ccccc12` [2e, Ethyl 1-(4-chlorobenzoyl)-1H-indole-3-carboxylate] gave an IC50 of 3.8 ± 0.4 µM.
On the same count and under the same terms, with `CCOC(=O)c1cn(C(=O)c2ccc(F)cc2)c2ccccc12` [2g, Ethyl 1-(4-fluorobenzoyl)-1H-indole-3-carboxylate] the figure was 12.2 ± 2.3 µM; with `Cc1ccc(C(=O)n2cc(C(=O)Nc3ccccc3)c3ccccc32)cc1` [5c, 1-(4-methylbenzoyl)-N-phenyl-1H-indole-3-carboxamide], 45.3 ± 6.7 µM.
As for `CCOC(=O)c1cn(C(=O)c2cccc(C)c2)c2ccc(Br)cc12` [7a, Ethyl 5-bromo-1-(3-methylbenzoyl)-1H-indole-3-carboxylate], half-maximal inhibition (IC50) was put at 21.6 ± 3.3 µM.
For the molecule `CCOC(=O)c1cn(C(=O)c2ccc(C)cc2)c2cc(Br)ccc12` [7c, Ethyl 6-bromo-1-(4-methylbenzoyl)-1H-indole-3-carboxylate], the IC50 is 10.5 ± 1.7 µM.
Turning to `CCOC(=O)c1cn(C(=O)c2cccc(C)c2)c2ccc([N+](=O)[O-])cc12` [7d, Ethyl 1-(3-methylbenzoyl)-5-nitro-1H-indole-3-carboxylate], inhibition was half-maximal at 2.4 ± 0.4 µM (IC50).
In turn, `CCOC(=O)c1cn(C(=O)c2ccc(C)cc2)c2ccc([N+](=O)[O-])cc12` [7e, Ethyl 1-(4-methylbenzoyl)-5-nitro-1H-indole-3-carboxylate] registered an IC50 of 13.2 ± 1.8 µM.

The experiment is the same for the next values; noted with them: highest tested concentration 50 µM.
Regarding `CCOC(=O)c1cn(-c2cccc(C)c2)c2ccccc12` [2a, Ethyl 1-(m-tolyl)-1H-indole-3-carboxylate], the “HNE inhibitory activity (in words)” value is “lack of activity”.
With `CCOC(=O)c1cn(C(=O)c2cccc(C)c2)c2ccccc12` [2c, Ethyl 1-(3-methylbenzoyl)-1H-indole-3-carboxylate], the “HNE inhibitory activity (in words)” value was “inactive”.
As for `CCOC(=O)c1cn(C(=O)c2cccc(Cl)c2)c2ccccc12` [2f, Ethyl 1-(3-chlorobenzoyl)-1H-indole-3-carboxylate], the “HNE inhibitory activity (in words)” value was “inactive”.
On to `Cc1ccc(S(=O)(=O)n2cc(C(=O)Nc3ccccc3)c3ccccc32)cc1` [5f, N-phenyl-1-tosyl-1H-indole-3-carboxamide], for which the “HNE inhibitory activity (in words)” value is “lack of activity”.
Same read-out and setting: with `CCOC(=O)c1cn(C(=O)c2cccc(C)c2)c2cc(Br)ccc12` [7b, Ethyl 6-bromo-1-(3-methylbenzoyl)-1H-indole-3-carboxylate] the entry was “no activity”.
As to `CCOC(=O)c1cn(C(=O)c2ccc(C)cc2)c2ccc(N)cc12` [compound 8, Ethyl 5-amino-1-(4-methylbenzoyl)-1H-indole-3-carboxylate], the “HNE inhibitory activity (in words)” value is reported as “no activity”.
On to `CCOC(=O)c1cn(C(=O)c2ccc(C)cc2)c2ccc(NC(C)=O)cc12` [compound 9, Ethyl 5-acetamido-1-(4-methylbenzoyl)-1H-indole-3-carboxylate], for which the “HNE inhibitory activity (in words)” value is “no activity”.
